This excerpt belongs to a sample that is enriched for hits.
CHOP UPR activ – activators of apoptotic arm of unfolded protein response (CHOP); CHO-CHOP luciferase reporter, UPR activation, luminescence; percent of tunicamycin response over DMSO baseline; activation, % at 10 µM; actives 0.34% (n = 330,000); AID 449763;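 active = at 10 µM dose, activation of 40% or more, normalized to positive control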;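 also: 100% = tunicamycin at 10 µg/mL and 0% = DMSO alone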
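Test system: CHO CHOP reporter cells. Input: 500 CHO-CHOP cells per well. Medium: F12 with 10% FBS. Technique: luciferase luminescence. Measure: percent activation relative to tunicamycin control. Dosing: 10 µM compound, 0.5% DMSO. Timing: 16-18 h cell attachment, then 6 h compound exposure, 37 °C.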
Dynein transport – blocks dynein driven cargo transport along microtubules; 3617.4 mouse cells, GR-EGFP nuclear translocation imaging; test concentration mostly 20 µM; stimulated with dexamethasone, 1 µM; active compounds read low; z-score, hits read low; actives 0.47% (n = 220,000);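 active = plate z-score of nuclear minus cytoplasmic receptor signal below a set negative limit, without overly bright fluorescence or cell loss, cut at about -3.5 in these data, passing the limit was not always enough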;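 also: z-score of nuclear minus cytoplasmic ring GR-EGFP intensity difference per well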
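Medium: Induction medium lacking tetracycline, stripped serum | Probe or stimulus: 1.0 µM final dexamethasone stimulus | Schedule: 48 h induction, then 1 h compound, then 30 min agonist, 37 °C | Signal: Automated 10x imaging of fixed Hoechst-stained cells | Evaluation: Per-cell GR-EGFP intensity, nucleus versus surrounding cytoplasmic ring, well-averaged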
p-CIP stab down – lowers stability of the mouse p/CIP coactivator protein. decrease of EGFP signal, % at 10 µM. actives 0.01% (n = 290,000). F442A p/CIP-EGFP cells, EGFP fluorescence, 16 h;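 active = EGFP signal decrease of at least 30% at 10 µM or well 3 SD below plate mean, unless failing retest; inactive = the rest, including hits failing retest or dose response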
XBP1 UPR activ – activators of adaptive arm of unfolded protein response (XBP1); activation, % at 20 µM; CHO-XBP1 luciferase reporter, IRE1-XBP1 UPR activation, luminescence; percent of tunicamycin response, DMSO as zero; actives 0.33% (n = 330,000); AID 463104;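 active = versus positive control, 20 µM dose yields 30% or more activation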;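 also: 100% = tunicamycin at 10 µg/mL and 0% = DMSO only wells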
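Test system: CHO-XBP1 luciferase reporter cells | Buffer or medium: Serum-containing F12 medium, 10% FBS | Schedule: 6 h compound exposure at 37 °C, 5% CO2 | Detection: Steady-Glo luciferase glow luminescence, 10 min after reagent addition | Read-out basis: Activation, % of tunicamycin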
CHOP inh – blocks CHOP induction under ER stress; CHO-K1 CHOP-promoter luciferase, tunicamycin-induced, 15-18 h; inhibition, % at 10 µM; actives 3.8% (n = 220,000); AID 2732;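 active = compounds that reduced the stress-induced luciferase reporter signal by more than about 70% of percent inhibition, limit read from the data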;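 also: 0% = tunicamycin plus vehicle and 100% = wells without tunicamycin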
B2AR ag – agonists of human beta-2 adrenergic receptor inducing internalization. Am2.2-beta2AR cells, FAP receptor internalization, flow cytometry. response, % (test concentration not listed). actives 0.43% (n = 340,000). AID 504454;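 active = response above a set limit, near 3 SD of response in nonfluorescent compounds, cut at about 42% in these data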
Target sequence (P07550 whole entry, looked up): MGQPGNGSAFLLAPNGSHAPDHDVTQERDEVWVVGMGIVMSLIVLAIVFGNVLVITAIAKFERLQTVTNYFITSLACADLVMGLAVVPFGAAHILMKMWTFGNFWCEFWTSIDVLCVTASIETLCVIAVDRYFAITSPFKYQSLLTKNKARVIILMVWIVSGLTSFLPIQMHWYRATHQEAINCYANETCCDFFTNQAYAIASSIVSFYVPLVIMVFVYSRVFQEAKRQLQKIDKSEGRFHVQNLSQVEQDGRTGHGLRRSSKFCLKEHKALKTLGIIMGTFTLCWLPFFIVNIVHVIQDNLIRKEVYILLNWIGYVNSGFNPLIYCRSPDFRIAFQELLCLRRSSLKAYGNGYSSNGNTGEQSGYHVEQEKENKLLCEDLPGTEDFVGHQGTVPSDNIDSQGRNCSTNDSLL
CHOP inh conf – confirmation of CHOP induction inhibitors; shares compounds with CHOP inh; CHO-CHOP promoter luciferase reporter, tunicamycin-induced, luminescence; inhibition, % at 10 µM; actives 45% (n = 2,100); AID 504437;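 active = mean of three repeat readings of reporter signal inhibition above a set limit, cut at about 70% in these data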;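 also: 0% = tunicamycin plus vehicle and 100% = wells lacking tunicamycin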
Starred values were filed as active, the others as inactive; / = not tested or not shown.

SMILES	CHOP UPR activ	Dynein transport	p-CIP stab down	XBP1 UPR activ	CHOP inh	B2AR ag	CHOP inh conf
CC(C)Oc1ccc(CNC(=O)CC(c2ccccc2)c2cc(Cl)ccc2O)cc1 (stereo unspecified)	0	1.6	-3	-1	98*	4	104*
Cc1cc(C)c(S(=O)(=O)NCCn2ccc3ccccc32)c(C)c1	0	0.16	-12	-1	107*	0	24
COc1ccccc1-c1cc(C(F)(F)F)nc(N2CCCCC2)n1	-3	-0.42	-4	3	61	3	/
Cc1ccc2nc3c(c(C(=O)OC4CCOC4=O)c2c1)CCCC3 (stereo unspecified)	2	-0.33	-12	-2	-14	2	/
Cc1cc2oc(=O)cc(Cn3nnc(-c4ccc(Cl)cc4)n3)c2cc1C(C)C	-1	-0.67	0	-6	53	/	/
Cc1cc(Br)ccc1SCC(=O)N1CCN(S(=O)(=O)c2ccccc2)CC1	0	/	-13	-7	/	-6	/
C=C(C)C(=O)OCC(C)C	10	/	/	-1	/	-3	/
O=C(C[n+]1cn(C(F)F)c2ccccc21)c1ccc(Br)cc1	-2	-1.2	2	1	101*	1	15
CC(C)(C)C(C(=O)n1cccc1C#N)c1ccccc1 (stereo unspecified)	1	/	/	-2	/	-7	/
C[C@H](CO)N1C[C@H](C)[C@@H](CN(C)S(=O)(=O)c2ccc(F)cc2)Oc2c(NS(=O)(=O)c3ccc(F)cc3)cccc2C1=O	1	/	/	-1	/	2	/
CCc1ccc(CN/C=C/C(=O)c2ccc(Br)cc2)cc1	0	-1.2	-4	-2	104*	-5	-26
O=C(/C=C/c1ccccc1)Nc1cccc(C(=O)O)c1	-10	-0.56	5	-13	97*	-2	116*
O=C1CC(c2ccccc2)CC(O)=C1C=Nc1cccc(Cl)c1 (stereo unspecified)	34	-1.2	4	10	102*	-7	76*
O=c1[nH]c(=O)n(Cc2ccco2)c2c1C(C(F)(F)F)(C(F)(F)F)N=C(c1ccc(F)cc1)N2	4	0.59	4	5	100*	4	87*
CCC(CC)NC(=O)c1cc2c(C)nn(Cc3ccccc3Cl)c2s1	-1	-0.95	5	4	46	5	/
Cn1nc(C(=O)OCc2ccc(Br)cc2F)c2ccccc2c1=O	2	0.43	8	-2	44	-2	/
CN(C)S(=O)(=O)c1ccc2nc(NC(=O)c3cccnc3)sc2c1	4	0.53	-13	-2	-13	-2	/
CS(=O)(=O)Nc1cccc2cccnc12	-1	-0.037	-5	0	-44	15	/
Cc1cc(NS(=O)(=O)c2ccc(NC(=O)Cc3ccccc3)cc2)nc(C)n1	0	/	-17	4	/	3	/
S=C(Nc1ccccc1)Nc1ccc(OCc2ccc(Cl)cc2Cl)cc1	-11	0.41	-12	-9	108*	10	115*
O=C(N/N=C/c1cccc(F)c1)c1c(O)c2ccccc2[nH]c1=O	/	0.31	-2	/	104*	3	93*
CC(=O)c1cc2c(cc1NC(=O)CN1CCN(c3ccc(F)cc3)CC1)OCO2	-3	0.36	-16	3	97*	2	19
O=C(NCc1cccs1)c1ccncc1	-2	-0.25	-7	-2	10	-7	/
CCc1nnc(NC(=O)c2ccc(S(=O)(=O)N(C)Cc3ccccc3)cc2)o1	3	/	-15	-3	/	21	/
Cc1ccc(S(=O)(=O)N2CCCCC2)cc1NC(=O)c1cc2ccccc2o1	0	/	/	-3	/	1	/
SMILES	CHOP UPR activ	Dynein transport	p-CIP stab down	XBP1 UPR activ	CHOP inh	B2AR ag	CHOP inh conf
O=C(CSc1nnc(SCc2cccc3ccccc23)s1)N=Nc1c(O)[nH]c2ccccc12	/	-0.11	1	/	97*	/	15
N#CC(C(=O)NC1CCCCC1)=C1CCCCCC1	3	0.94	5	-3	-5	-3	/
Cc1cccnc1Nc1nc(-c2ccccc2)cs1	5	/	-10	-4	/	0	/
CCCOc1c(Cl)cc(/C=N/O)cc1OCC	-1	0.7	-16	0	102*	5	-21
O=C1C=CC(=O)N1N(c1ccccc1)c1ccccc1	0	-3.4	-15	-4	107*	0	118*
CCCCC1=CC2=C(c3ccco3)C(=O)C(C)(OC(=O)c3ccc(OC)cc3)C(=O)C2=CN1Cc1ccco1 (stereo unspecified)	1	1.2	-10	-1	102*	-4	37
O=C(CC1C(=O)NCCN1Cc1cccc(Oc2ccccc2)c1)NCCCn1cccn1 (stereo unspecified)	0	-0.64	-3	1	18	-7	/
C=CCn1c(-c2ccccc2)cc(SC)c(C#N)c1=O	0	0.22	-4	-2	54	-7	/
c1ccc(Cn2nnnc2C(c2cccs2)N2CCCCCC2)cc1 (stereo unspecified)	-1	-0.11	-3	-1	61	2	/
O=C(O)c1cccc(Nc2nc(-c3ccc([N+](=O)[O-])cc3)nc3ccccc23)c1	-2	/	-2	-6	/	10	/
Cc1ccc(C(=O)COC(=O)c2cc(=O)[nH]c3ccccc23)cc1C	3	-1.1	-11	0	102*	0	15
Cc1nc(S(=O)(=O)N2CCOCC2)c(C#N)c(C)c1Cl	-1	-1.3	-6	0	7	6	/
Cc1ccc(Cn2c(=O)c3c(nc4n3CCCN4Cc3ccccc3)n(C)c2=O)cc1	1	-0.4	-9	-2	105*	2	-11
Cc1nnc(NC(=O)CCSCCC(=O)Nc2nnc(C)s2)s1	0	-0.14	6	2	22	-7	/
O=C(Nc1cccc(Cl)c1)Nc1ccnc(-c2cccnc2)n1	2	0.27	-9	3	105*	6	105*
CCN=C1NN=C(c2cc(C)n(Cc3ccco3)c2C)CS1	-8	0.053	-1	-5	97*	9	98*
CC(C)(C)NC(=S)NC(C)(C)C	-2	0.75	-3	0	34	-1	/

Screening data as filed in PubChem BioAssay.
